Assay results collected from several papers.
Compare with care: the assays were run in different laboratories.
BCHE: Cholinesterase (BCHE, Homo sapiens, UniProt P06276)
CYSLTR1: Cysteinyl leukotriene receptor 1 (CYSLTR1, Homo sapiens, UniProt Q9Y271)

C=CCn1c2cc(OC(=O)CCCCN3CCN(Cc4cccc(F)c4)CC3)ccc2c2ccnc(C)c21 has an inhibition of 17.3% (BCHE; enzyme activity, inhibitor, Ellman; 1 µM).
O=C(Nc1cccnn1)N1CCN([C@@H]2CCOc3cc(C(F)(F)F)ccc32)CC1 gave an inhibition of 10% (Somatostatin receptor type 1 (SSTR1, Homo sapiens, UniProt P30872); cell-free assay; 20 µM).
C=CCn1c2cc(OC(=O)CCCCN3CCN(Cc4ccccc4C)CC3)ccc2c2ccnc(C)c21 gave an inhibition of 39.8% (BCHE; enzyme activity, inhibitor, Ellman; 1 µM).
For CN(CCN1CCC(OC(=O)Nc2ccccc2-c2ccccc2)CC1)C(=O)c1ccc(CN2CCC(C(N)=O)CC2)cc1, the inhibition was 1% (Melanocortin receptor 4 (MC4R, Homo sapiens, UniProt P32245); ligand displacement, radioligand; 1 µM).
With COc1ccc2c(c1)[nH]c1c(C)nccc12 the inhibition was 25.7% (BCHE; enzyme activity, inhibitor, Ellman; 1 µM).
The inhibition of CC(C)C[C@H](NC(=O)[C@H](Cc1ccccc1)NC(=O)c1cnccn1)B(O)O is reported as 94.2% (Plasma kallikrein (KLKB1, Homo sapiens, UniProt P03952); enzyme activity, inhibitor; 33 µM).
Cn1cc(-c2cc(F)cc(N3CCn4c(cc5c4CCCC5)C3=O)c2CO)cc(Nc2ccc(N3CCN(C4COC4)CC3)cn2)c1=O has an inhibition of 40% (Tyrosine-protein kinase Fgr (FGR, Homo sapiens, UniProt P09769); enzyme activity, inhibitor; 0.1 µM).
With COc1ccc2c(c1)[nH]c1c(C)nccc12 the inhibition was 53.6% (DNA dC->dU-editing enzyme APOBEC-3B (Homo sapiens, UniProt Q9UH17); enzyme activity, inhibitor, fluorescence; 100 µM).
For COc1ccc(S(=O)(=O)N2CCCCC2)cc1C, the inhibition was < 30% (CYSLTR1; ligand displacement, radioligand; 10 µM).
COCc1c(-c2cc3cc(C)cc(OC)c3s2)c2c(N)ncnn2c1CN1CCNC(=O)C1 gave an inhibition of 97.3% (Interferon-induced, double-stranded RNA-activated protein kinase (EIF2AK2, Homo sapiens, UniProt P19525); cell-free assay, competition with immobilised ligand; 1 µM).
With C#Cc1n[nH]c2c(-c3cn([C@@H](C)c4ccccn4)c(=O)[nH]c3=O)cc(F)cc12 the inhibition was 5.4% (Fibroblast growth factor receptor 1 (FGFR1, Homo sapiens, UniProt P11362); enzyme activity, inhibitor; 0.1 µM).
The inhibition of C=CCn1c2cc(OC(=O)CCCCCCN3CCN(Cc4ccccc4)CC3)ccc2c2ccnc(C)c21 is reported as 36.8% (BCHE; enzyme activity, inhibitor, Ellman; 1 µM).
C#Cc1n[nH]c2c(-c3cn([C@@H](C)c4ccccc4)c(=O)[nH]c3=O)cc(F)cc12 has an inhibition of -4.7% (Fibroblast growth factor receptor 1 (FGFR1, Homo sapiens, UniProt P11362, V561M); enzyme activity, inhibitor; 0.1 µM).
CC(C)N1CCC[C@H]1CNC(=O)c1cn(C2CCCC2)c(=O)c2c1c1ccccc1n2C gave an inhibition of 22% (CYSLTR1; ligand displacement, radioligand; 10 µM).
